Assay results as given in ChEMBL document CHEMBL1125676, “Synthesis and structure-activity studies of alkyl-substituted gamma-butyrolactones and gamma-thiobutyrolactones: ligands for the picrotoxin receptor” (J Med Chem, 1991).

What was measured:
Mus musculus [1] = species on record: Mus musculus; test: Convulsant potency was determined by measuring the ability to produce seizures in mice; type: functional
Outline: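 Compound given ip in 30% polyethylene glycol (0.01 mL/g body weight). Mice observed for 30 min for seizure activity. Value is the CD50 for clonic convulsions, from log probit analysis; 95% fiducial limits given.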

[2] = target: GABA-A receptor; anion channel; test: Binding affinity to picrotoxin site of the Gamma-aminobutyric acid receptor was measured using [35S]TBPS as radioligand; type: protein-complex assay
Outline: (§1)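 Rat cerebral cortex membranes (female Sprague–Dawley) washed and held in 50 mM Tris-citrate pH 7.5. [35S]TBPS at 2 nM final, in NaBr. Incubated in triplicate for 90 min at 25 °C, then filtered and scintillation counted. Nonspecific binding with 10 μM TBPS or 100 μM picrotoxinin. IC50 by log probit from ≥5 concentrations; mean ± SEM of three experiments.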

[3] = Neurotoxic effects by rotarod test in mice.; type: ADME, organism-based; settings: mouse, in vivo
Outline: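 Rotorod test in mice after ip dosing in 30% polyethylene glycol (0.01 mL/g). TD50 from log probit analysis of dose–response data.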

Mus musculus [4] = species on record: Mus musculus; test: Anticonvulsant activity in mice by maximal electroshock test.; type: functional
Outline: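 Maximal electroshock applied through corneal electrodes after 0.9% NaCl drops on the eyes. Compound given ip in 30% polyethylene glycol (0.01 mL/g). Protection defined as no tonic hind-limb extension past 90°. ED50 from log probit analysis of dose–response data.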

Mus musculus [5] = species on record: Mus musculus; test: Anticonvulsant activity in mice by inhibition of pentylenetetrazole induced seizures.; type: functional
[6] = target: GABA-A receptor; anion channel; test: Binding affinity to picrotoxin site of Gamma-aminobutyric acid receptor using [35S]TBPS as radioligand; type: protein-complex assay, Rattus norvegicus; outline: as §1
Mus musculus [7] = test: Concentration of brain at 10 min was determined after the compound was administered intraperitoneally at a dose 259 mg/kg in mice; type: functional; settings: route intraperitoneal
Outline: (§2)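 Female CF-1 mice dosed ip and decapitated at the set time, n = 3. Cerebral cortex frozen and homogenized at 4 °C in chloroform:methanol 2:1 with an internal standard. Lower phase analysed by capillary GC-FID with splitless injection. Concentration taken from the ratio to the internal standard, corrected for detector response and wet weight. Mean ± SEM.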

Mus musculus [8] = test: Concentration of brain at 20 min was determined after the compound was administered intraperitoneally at a dose 259 mg/kg in mice; type: functional; settings: route intraperitoneal; outline: as §2
Mus musculus [9] = test: Concentration of brain at 5 min was determined after the compound was administered intraperitoneally at a dose 259 mg/kg in mice; type: functional; settings: route intraperitoneal; outline: as §2
Mus musculus [10] = test: Concentration of brain at 30 min was determined after the compound was administered intraperitoneally at a dose 259 mg/kg in mice; type: functional; settings: route intraperitoneal; outline: as §2
Mus musculus [11] = test: Concentration of brain at 40 min was determined after the compound was administered intraperitoneally at a dose 259 mg/kg in mice; type: functional; settings: route intraperitoneal

Row | Structure (SMILES) | IC50 [2] [µM] | TD50 [3] [mg/kg] | ED50 (Mus musculus [4]) [mg/kg] | ED50 (Mus musculus [5]) [mg/kg] | IC50 [6] [µM] | further results
1 | CC(C)C1COC(=O)C1 (stereo not given) | 42000 | – | – | – | – | CD50 (Mus musculus [1]): 15 mg/kg
2 | CCC1(C)COC(=O)C1 (stereo not given) | 55000 | – | – | – | – | CD50 (Mus musculus [1]): 20 mg/kg
3 | CC1CCOC1=O (stereo not given) | > 10000 | > 500 | > 500 | > 500 | – | –
4 | CC(C)C1CCSC1=O (stereo not given) | – | > 500 | > 500 | 145 | 260 | –
5 | CC(C)C1(C(C)C)CCSC1=O | 74 | > 500 | > 500 | > 500 | – | –
6 | CCC1(CC)CCOC1=O | – | 416 | 463 | 191 | 750 | –
7 | CC1CCSC1=O (stereo not given) | 4400 | – | 91 | 91 | – | –
8 | CC(C)C1CCOC1=O (stereo not given) | 2000 | > 400 | > 400 | 150 | – | –
9 | CC1(C)CCOC1=O | – | > 500 | > 500 | > 500 | 9200 | –
10 | CCC1(C)CCSC1=O (stereo not given) | 330 | – | – | – | – | –
11 | CCC1(C)CSC(=O)C1 (stereo not given) | – | – | – | – | – | CD50 (Mus musculus [1]): 3.5 mg/kg
12 | CC(C)C1(C)CCSC1=O (stereo not given) | 140 | > 500 | > 500 | 154 | – | –
13 | CCC1(C)CC(=O)OC1(C)C (stereo not given) | – | – | – | – | 22000 | CD50 (Mus musculus [1]): 8.2 mg/kg
14 | CCC1CCSC1=O (stereo not given) | 1500 | > 500 | 232 | 414 | – | –
15 | CC(C)(C)C1CCOC1=O (stereo not given) | – | > 500 | 375 | 145 | 990 | –
16 | CC1(C)CCSC1=O | 920 | 220 | 369 | 208 | – | –
17 | CC(C)C1(C(C)C)CCOC1=O | 220 | – | – | 137 | – | –
18 | CCC1(CC)CCSC1=O | 260 | 285 | 374 | 104 | – | –
19 | CC(C)C1(C)CCOC1=O (stereo not given) | 850 | 278 | > 500 | 198 | – | –
20 | CC(C)(C)C1COC(=O)C1 (stereo not given) | – | – | – | – | 13000 | CD50 (Mus musculus [1]): 5.5 mg/kg
21 | CCC1CCOC1=O (stereo not given) | – | > 500 | > 500 | > 500 | 8500 | –
22 | CCC1(C)CCOC1=O (stereo not given) | – | 621 | > 500 | 259 | 2300 | Brain concentration (Mus musculus [7]): 1.83 mM; Brain concentration (Mus musculus [8]): 1.35 mM; Brain concentration (Mus musculus [9]): 2.97 mM; Brain concentration (Mus musculus [10]): 1.21 mM; Brain concentration (Mus musculus [11]): 0.88 mM
23 | CC(C)(C)C1CCSC1=O (stereo not given) | 190 | > 500 | > 500 | 244 | – | –
